Results reported in ChEMBL document CHEMBL6134775, “Breaking boundaries in diabetic nephropathy treatment: design and synthesis of novel steroidal SGLT2 inhibitors” (RSC Med Chem, 2025).
pIC50: −log10 of the molar value. Active and inactive are the calls of the source. No cut-off for these calls is given here.

Key:
[1] = system: NRK-52E; assay: Cytotoxicity against rat NRK-52E cells assessed as reduction in cell viability at 1 to 50 uM pretreated with 33 mM glucose for 6 hrs followed by compound addition and measured after 24 hrs by Alamar blue dye based microplate reader analysis; assay type: toxicity; conditions: dose 1-50 µM
Summary of the method: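 Alamar blue assay in NRK-52E cells grown in high-glucose DMEM with 10% FBS at 37 °C, 5% CO2. At 80-90% confluency, cells got 33 mM glucose for 6 h, then compound at 1-50 μM (vehicle 0.1% DMSO + 1XPBS) for 24 h. Dye incubation 4 h; OD read at 570 and 600 nm. Viability expressed as the absorbance ratio to the vehicle control.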

[2] = biological target: T1, Sodium/glucose cotransporter 2 (Rattus norvegicus) (UniProt P53792); assay: Inhibition of SGLT2-mediated glucose uptake in rat NRK-52E cells assessed as reduction in glucose uptake at 1 to 10 uM preincubated with 33 mM glucose for 6 hrs followed by compound addition and measured after 24 hrs by fluorescence based microplate reader analysis; assay type: cell-based; conditions: dose 1-10 µM
T1 sequence (whole entry): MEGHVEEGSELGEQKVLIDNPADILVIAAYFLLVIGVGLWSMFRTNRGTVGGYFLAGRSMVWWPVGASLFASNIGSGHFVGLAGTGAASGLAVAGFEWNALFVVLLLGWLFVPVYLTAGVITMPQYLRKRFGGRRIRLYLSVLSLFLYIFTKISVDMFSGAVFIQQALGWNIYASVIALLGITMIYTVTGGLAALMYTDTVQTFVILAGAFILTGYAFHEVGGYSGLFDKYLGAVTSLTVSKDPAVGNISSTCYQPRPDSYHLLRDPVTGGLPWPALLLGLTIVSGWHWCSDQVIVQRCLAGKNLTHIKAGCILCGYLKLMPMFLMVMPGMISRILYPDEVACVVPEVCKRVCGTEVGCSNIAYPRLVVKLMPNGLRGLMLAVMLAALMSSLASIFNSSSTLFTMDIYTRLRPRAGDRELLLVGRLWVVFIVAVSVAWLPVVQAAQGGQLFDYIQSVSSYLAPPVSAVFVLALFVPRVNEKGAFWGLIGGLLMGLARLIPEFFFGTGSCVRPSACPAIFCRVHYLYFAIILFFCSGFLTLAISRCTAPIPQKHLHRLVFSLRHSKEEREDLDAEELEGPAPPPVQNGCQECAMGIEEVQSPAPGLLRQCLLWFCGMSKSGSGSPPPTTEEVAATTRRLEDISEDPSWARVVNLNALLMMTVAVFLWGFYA
Summary of the method: (§1)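 6-NBDG uptake in NRK-52E cells seeded at 1×10^4/well, exposed to 33 mM glucose for 6 h, then to compound (1, 5, 10 μM; dose series 100 nM-10 μM; vehicle 0.1% DMSO + 1XPBS) for 24 h. Cells were rinsed in Na+-free buffer and given 20 μM 6-NBDG in Na+ or Na+-free HEPES buffer (pH 7.4) for 20 min at 37 °C. After lysis in 1% Triton X (pH 10) plus DMSO, fluorescence was read at 470/540 nm. Results are fold change vs control; n = 3.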

[3] = biological target: T1, Sodium/glucose cotransporter 2 (Rattus norvegicus); assay: Inhibition of SGLT2-mediated glucose uptake in rat NRK-52E cells assessed as fold decrease in reduction of glucose uptake at 1 uM preincubated with 33 mM glucose for 6 hrs followed by compound addition and measured after 24 hrs by fluorescence based microplate reader analysis relative to glucose alone; assay type: cell-based; summary of the method: as §1
[4] = biological target: T2, Sodium/glucose cotransporter 2 (Rattus norvegicus, UniProt P53792); assay: Inhibition of SGLT2-mediated glucose uptake in rat NRK-52E cells assessed as reduction in glucose uptake preincubated with 33 mM glucose for 6 hrs followed by compound addition and measured after 24 hrs by fluorescence based microplate reader analysis; assay type: cell-based; summary of the method: as §1
T2 sequence (P53792 whole entry): T1 sequence (whole entry)

[5] = biological target: T1, Sodium/glucose cotransporter 2 (Rattus norvegicus); assay: Inhibition of SGLT2-mediated glucose uptake in rat NRK-52E cells assessed as reduction in glucose uptake by measuring fold change at 500 nM preincubated with 33 mM glucose for 6 hrs followed by compound addition and measured after 24 hrs by fluorescence based microplate reader analysis; assay type: cell-based; summary of the method: as §1
[6] = system: NRK-52E; assay: Downregulation of SGLT2 protein expression in glucose-induced rat NRK-52E cells at 1 to 5 uM by Western blotting analysis; assay type: functional, cell-based; conditions: dose 1-5 µM
Summary of the method: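 NRK-52E cells got 33 mM glucose for 6 h, then compound for 24 h, and were lysed in RIPA with protease/phosphatase inhibitors; protein was measured by BCA. Samples of about 20-30 μg were run on 10% SDS-PAGE and transferred to nitrocellulose. Blots were blocked in 1% BSA, probed with anti-SGLT2 (1:1000) overnight at 4 °C, then HRP anti-rabbit (1:1000) for 2 h, and detected by ECL with densitometry. β-actin served as loading control; three repeats.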

[7] = system: NRK-52E; assay: Effect of SGLT1 protein expression in glucose-induced rat NRK-52E cells at 1 to 5 uM by Western blotting analysis; assay type: functional, cell-based; conditions: dose 1-5 µM
[8] = system: NRK-52E; assay: Inhibition of ROS generation in rat NRK-52E cells assessed as reduction in intracellular ROS generation at […] preincubated with glucose for 6 hrs followed by compound addition and measured after 24 hrs by DCFDA staining based spectrofluorometric analysis relative to glucose alone; assay type: functional, cell-based
Summary of the method: (§2)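 NRK-52E cells in 24-well plates got 33 mM glucose for 6 h, then compound at 100 nM-10 μM (vehicle 0.1% DMSO + 1XPBS) for 24 h. Cells were loaded with 10 μM H2DCFDA for 30 min at 37 °C in the dark, lysed with 1% Triton X-100 and DMSO. Fluorescence was read at 480/530 nm in triplicate; the glucose-only signal was set as 100%.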

[9] = system: Mitochondrial membrane; assay: Restoration of mitochondrial membrane depolarization in glucose induced rat NRK-52E cells assessed as increase in green fluorescence intensity at […] pretreated with glucose for 6 hrs followed by compound addition and measured after 24 hrs by rhodamine-123 staining based cytofluorimetric analysis; assay type: cell membranes
Summary of the method: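 NRK-52E cells (2×10^5/well) received 33 mM glucose for 6 h, then compound at 500 nM, 1 or 5 μM for 24 h. They were stained with 200 ng/mL rhodamine 123 for 30 min at 37 °C, washed, and analysed by flow cytometry.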

[10] = system: NRK-52E; assay: Downregulation of NOX-4 expression in glucose induced rat NRK-52E cells at 1 to 5 uM by Western blotting analysis; assay type: functional, cell-based; conditions: dose 1-5 µM
[11] = system: NRK-52E; assay: Inhibition of NF-kappaB activation in glucose induced rat NRK-52E cells at 0.005 to 5 uM by Western blotting analysis; assay type: cell-based; conditions: dose 0.005-5 µM
[12] = system: NRK-52E; assay: Downregulation of IL-6 expression in glucose induced rat NRK-52E cells at 0.005 to 5 uM by Western blotting analysis; assay type: functional, cell-based; conditions: dose 0.005-5 µM
[13] = system: NRK-52E; assay: Downregulation of TGF-beta1 expression in glucose induced rat NRK-52E cells at 0.005 to 5 uM by Western blotting analysis; assay type: functional, cell-based; conditions: dose 0.005-5 µM
[14] = system: NRK-52E; assay: Inhibition of fibronectin expression in glucose induced rat NRK-52E cells at 0.005 to 5 uM by Western blotting analysis; assay type: functional, cell-based; conditions: dose 0.005-5 µM
[15] = system: NRK-52E; assay: Inhibition of collagen-IV expression in glucose induced rat NRK-52E cells at 0.005 to 5 uM by Western blotting analysis; assay type: functional, cell-based; conditions: dose 0.005-5 µM
[16] = system: NRK-52E; assay: Inhibition of ROS generation in rat NRK-52E cells assessed as reduction in intracellular ROS generation at 0.25 to 10 uM preincubated with glucose for 6 hrs followed by compound addition and measured after 24 hrs by DCFDA staining based spectrofluorometric analysis; assay type: functional, cell-based; conditions: dose 0.25-10 µM; summary of the method: as §2
[17] = system: NRK-52E; assay: Induction of AMPK phosphorylation in glucose induced rat NRK-52E cells at 1 to 5 uM by Western blotting analysis; assay type: cell-based; conditions: filed as activator, dose 1-5 µM

## C[C@]12CC[C@H](O)CC1=CC[C@@H]1[C@@H]2CC[C@]2(C)c3c(cnc4cc(-c5ccc(Br)cc5)nn34)C[C@@H]12
[1]
  Activity: Non-toxic

## C[C@]12CC[C@H](O)CC1=CC[C@@H]1[C@@H]2CC[C@]2(C)c3c(cnc4cc(-c5ccccc5)nn34)C[C@@H]12
[1]
  Activity: Non-toxic

## CC(=O)O[C@H]1CC[C@@]2(C)C(=CC[C@@H]3[C@@H]2CC[C@]2(C)c4c(cnc5nc6c(Cl)cccc6n45)C[C@@H]32)C1
[1]
  Activity: Non-toxic

## COc1cccc2nn3c4c(cnc3c12)C[C@H]1[C@@H]2CC=C3C[C@@H](OC(C)=O)CC[C@]3(C)[C@H]2CC[C@]41C
[1]
  Activity: Non-toxic
[2]
  inhibition: inactive

## C[C@]12CC[C@H](O)CC1=CC[C@@H]1[C@@H]2CC[C@]2(C)c3c(cnc4cc(-c5ccc(Cl)cc5)nn34)C[C@@H]12
[1]
  Activity: Non-toxic

## CC(=O)O[C@H]1CC[C@@]2(C)C(=CC[C@@H]3[C@@H]2CC[C@]2(C)c4c(cnc5nc6cc(Cl)ccc6n45)C[C@@H]32)C1
[1]
  Activity: Non-toxic

## C[C@]12CC[C@H](O)CC1=CC[C@@H]1[C@@H]2CC[C@]2(C)c3c(cnc4nc5cc(Cl)ccc5n34)C[C@@H]12
[1]
  Activity: Non-toxic

## COc1cccc2nn3c4c(cnc3c12)C[C@H]1[C@@H]2CC=C3C[C@@H](O)CC[C@]3(C)[C@H]2CC[C@]41C
[1]
  Activity: Non-toxic
[2]
  inhibition: inactive

## CC(=O)O[C@H]1CC[C@@]2(C)C(=CC[C@@H]3[C@@H]2CC[C@]2(C)c4c(cnc5cc(-c6ccc(Cl)cc6)nn45)C[C@@H]32)C1
[1]
  Activity: Non-toxic

## C[C@]12CC[C@H](O)CC1=CC[C@@H]1[C@@H]2CC[C@]2(C)c3c(cnc4nc5ccccc5n34)C[C@@H]12
[1]
  Activity: Non-toxic
[2]
  inhibition: Active
[3]
  fold change (FC): 2
[4]
  pIC50: 8.54
[5]
  fold change (FC): 1.4
[6]
  Activity: Active
[7]
  Activity: inactive
[8]
  inhibition: Active
[9]
  Activity: Active
[10]
  Activity: Active
[11]
  inhibition: Active
[12]
  Activity: Active
[13]
  Activity: Active
[14]
  inhibition: Active
[15]
  inhibition: Active
[16]
  inhibition: Active; Significant Decrease Observed
[17]
  Activity: Active

## C[C@]12CC[C@H](O)CC1=CC[C@@H]1[C@@H]2CC[C@]2(C)c3c(cnc4nc5c(Cl)cccc5n34)C[C@@H]12
[1]
  Activity: Non-toxic

## CC(=O)O[C@H]1CC[C@@]2(C)C(=CC[C@@H]3[C@@H]2CC[C@]2(C)c4c(cnc5cc(-c6ccc(Br)cc6)nn45)C[C@@H]32)C1
[1]
  Activity: Non-toxic

## CC(=O)O[C@H]1CC[C@@]2(C)C(=CC[C@@H]3[C@@H]2CC[C@]2(C)c4c(cnc5cc(-c6ccccc6)nn45)C[C@@H]32)C1
[1]
  Activity: Non-toxic

## CC(=O)O[C@H]1CC[C@@]2(C)C(=CC[C@@H]3[C@@H]2CC[C@]2(C)c4c(cnc5c(C#N)cnn45)C[C@@H]32)C1
[1]
  Activity: Non-toxic

## CC(=O)O[C@H]1CC[C@@]2(C)C(=CC[C@@H]3[C@@H]2CC[C@]2(C)c4c(cnc5nc6ccc(Cl)cc6n45)C[C@@H]32)C1
[1]
  Activity: Non-toxic

## Cc1ccc([C@@H]2O[C@H](CO)[C@@H](O)[C@H](O)[C@H]2O)cc1Cc1ccc(-c2ccc(F)cc2)s1 [CANAGLIFLOZIN ANHYDROUS]
[4]
  pIC50: 8.63

## CC(=O)O[C@H]1CC[C@@]2(C)C(=CC[C@@H]3[C@@H]2CC[C@]2(C)c4c(cnc5nc6ccccc6n45)C[C@@H]32)C1
[1]
  Activity: Non-toxic
